Columns and labels:
[1] = molecular target: T1, Protein kinase C alpha type (Homo sapiens, UniProt P17252); assay: Affinity for protein kinase-C alpha (PK-C alpha)
Procedure, shortened: (§1)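 Competitive displacement of bound [20-3H]phorbol 12,13-dibutyrate (PDBU) from recombinant single-isozyme PK-Cα in the presence of phosphatidylserine. ID50 was obtained by fitting the inhibition data points to a theoretical noncooperative competition curve.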

[2] = Partition coefficient (logP); assay type: physicochemical; conditions: octanol/water
[3] = molecular target: T1, Protein kinase C alpha type; assay: Affinity for protein kinase C alpha; procedure, shortened: as §1

`CCCCCCCCC(=O)O[C@@H](CO)C1C/C(=C\CC(C(C)C)C(C)C)C(=O)O1` (stereo not given in full) gave a Ki [1] of 1.09 µM and a logP [2] of 6.08.

Compound `CCCCCCCC/C=C1\CC([C@H](CO)OC(=O)CCCCCCCC)OC1=O` (stereo not given in full) has a Ki [1] of 1.2 µM, a Ki [3] of 1.2 µM and a logP [2] of 6.3.

In the case of `CCCCCCCCCC(=O)OCC1(CO)C/C(=C/CC(C)C)C(=O)O1` (stereo not given), the Ki [3] is reported as 0.0023 µM.

Compound `CC(C)C(C/C=C1\CC([C@H](CO)OC(=O)CC(C(C)C)C(C)C)OC1=O)C(C)C` (stereo not given in full) has a Ki [1] of 0.679 µM and a logP [2] of 5.86.

In the case of `CCCCCCC/C=C/CCCCCCC/C=C1/CC(CO)(COC(C)=O)OC1=O` (stereo not given), the Ki [3] is reported as 0.024 µM.

For `CCCCCCCC/C=C1/CC([C@H](CO)OC(=O)CC(C)C)OC1=O` (stereo not given in full), the Ki [3] was 0.565 µM.

With `CCCCCCCCC(=O)O[C@@H](CO)C1C/C(=C/CC(C(C)C)C(C)C)C(=O)O1` (stereo not given in full) the Ki [1] was 0.499 µM.

With `CCCCCCCC/C=C1/CC([C@H](CO)OC(=O)CCCCCCCC)OC1=O` (stereo not given in full) the Ki [1] was 1.76 µM and the Ki [3] was 1.76 µM.

Compound `CCCCCCCC/C=C1\CC([C@H](CO)OC(=O)CC(C)C)OC1=O` (stereo not given in full) has a Ki [3] of 0.579 µM.

For `CC(C)C(C/C=C1/CC([C@H](CO)OC(=O)CC(C(C)C)C(C)C)OC1=O)C(C)C` (stereo not given in full), the Ki [1] was 0.327 µM.

Compound `CCCCCCCC/C=C1/CC([C@H](CO)OC(=O)CC(C(C)C)C(C)C)OC1=O` (stereo not given in full) has a Ki [1] of 0.565 µM.

For `CCCCCCCCCCCCCC(=O)O[C@@H](CO)C1CCC(=O)O1` (stereo not given in full), the Ki [1] was 1 µM and the Ki [3] was 1 µM.

For `CCCCCCCCC/C=C1/CC(CO)(COC(=O)CC(C)C)OC1=O` (stereo not given), the Ki [3] was 0.013 µM.

With `CCCCCCCC/C=C/CCCCCCCC(=O)OCC1(CO)CCC(=O)O1` (stereo not given) the Ki [3] was 0.096 µM.

Reference: ChEMBL document CHEMBL1133159, “Conformationally constrained analogues of diacylglycerol (DAG). 17. Contrast between sn-1 and sn-2 DAG lactones in binding to protein kinase C” (J Med Chem, 2000)
